M1 ag: human M1 muscarinic receptor agonists, primary screen, Fluo-8 calcium fluorescence, CHO-K1 cells, HTS; Muscarinic acetylcholine receptor M1 (Homo sapiens), P11229; CHO-K1 hM1, agonist mode; 0% DMSO, 100% acetylcholine EC100; activation, % at 3 µM; actives 0.33% (n = 360,000); AID 588814, 2011;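 active = activation above the run's mean compound activation plus 3 SD, cut at about 16% in these data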;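 note: peak over basal fluorescence ratio within a 140 s kinetic read after compound addition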
Target sequence (P11229 whole entry, looked up): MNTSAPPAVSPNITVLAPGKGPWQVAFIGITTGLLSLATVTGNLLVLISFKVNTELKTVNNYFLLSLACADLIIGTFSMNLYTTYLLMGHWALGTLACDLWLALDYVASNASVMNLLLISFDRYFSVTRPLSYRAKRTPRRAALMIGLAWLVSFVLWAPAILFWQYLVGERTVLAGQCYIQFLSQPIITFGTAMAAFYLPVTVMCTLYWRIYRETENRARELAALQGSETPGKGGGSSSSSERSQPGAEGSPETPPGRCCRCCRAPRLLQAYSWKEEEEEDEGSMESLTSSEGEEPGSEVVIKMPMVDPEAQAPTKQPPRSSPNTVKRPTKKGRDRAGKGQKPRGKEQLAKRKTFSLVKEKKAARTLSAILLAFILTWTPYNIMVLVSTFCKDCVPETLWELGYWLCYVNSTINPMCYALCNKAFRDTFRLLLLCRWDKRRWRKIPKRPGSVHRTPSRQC
CHRM5 agonist: human M5 muscarinic receptor agonists, primary screen, CHO-K1 cells, Fluo-8 calcium fluorescence; Muscarinic acetylcholine receptor M5 (Homo sapiens), P08912; CHO-K1 hM5 cells; 0% DMSO wells, 100% maximal acetylcholine response; activation, % at 3 µM; actives 0.19% (n = 360,000); AID 624037, 2012;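 active = activation above the run's mean over test compounds plus 3 SD, cut at about 23% in these data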;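 note: signal is peak over basal fluorescence ratio across the kinetic read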
CHRM1 antagonist: human M1 muscarinic receptor antagonists, primary screen, CHO-K1 cells, Fluo-8 calcium fluorescence, 1536-well | Muscarinic acetylcholine receptor M1 (Homo sapiens), P11229 | CHO-K1 hM1, ACh EC80 antagonist | inhibition, % at 3 µM | actives 1.3% (n = 360,000);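 active = percent inhibition above its own plate's cutoff, namely the mean of that plate's compound wells plus 3 SD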;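 note: peak over basal fluorescence ratio during 140 s after agonist addition; 0% = ACh EC80 plus DMSO and 100% = DMSO alone without agonist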
CHRM5 PAM: human M5 muscarinic receptor positive allosteric modulators, primary screen, CHO-K1 cells, Fluo-8 calcium fluorescence; CHO-K1 hM5, ACh EC20 PAM; 0% = ACh EC20, 100% = ACh EC100; activation, % at 3 µM; actives 0.3% (n = 360,000);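 active = activation above the run cutoff, the mean activation of all test compounds plus 3 SD, cut at about 18% in these data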
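Replicates: One well per compound, no replicates | System: Human M5 receptor in CHO-K1 cells | Benchmarks: Low control EC20 acetylcholine (0%), high control EC100 acetylcholine (100%) | Probe or stimulus: Acetylcholine, EC20 level | Times: Fluo-8 loading 80 min at 37 °C plus 30 min room temperature | Signal: Intracellular calcium via Fluo-8 fluorescence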
CHRM1 PAM: human M1 muscarinic receptor positive allosteric modulators, primary screen, CHO-K1 cells, Fluo-8 calcium fluorescence, 1536-well. actives 0.088% (n = 360,000). Muscarinic acetylcholine receptor M1 (Homo sapiens), P11229. AID 588819, 2011. CHO-K1 hM1, ACh EC20; 0% = ACh EC20, 100% = maximal ACh. activation, % at 3 µM; in the data active = activation above about 19%, passing the limit was not always enough
CHRM5 antagonist: human M5 muscarinic receptor antagonists, primary screen, CHO cells, Fluo-8 calcium fluorescence. CHO-hM5 cells, ACh EC80. AID 624040, 2012. Muscarinic acetylcholine receptor M5 (Homo sapiens), P08912. actives 0.59% (n = 360,000). inhibition, % at 3 µM;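 active = inhibition above a per-plate cutoff, the mean of that plate's test compounds plus 3 SD, cut at about 27% in these data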;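 note: 0% = acetylcholine EC80 with DMSO and 100% = DMSO without agonist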
The depositor's hits bear a star; . = not tested or not shown. Shown are actives, neighbours in structure and some others; about 2% of the full set was active somewhere.

SMILES	M1 ag	CHRM5 agonist	CHRM1 antagonist	CHRM5 PAM	CHRM1 PAM	CHRM5 antagonist
Cc1ccc(C2C(C#N)=C(N)Oc3cc(N)ccc32)cc1 (stereo not given)	0	1	-15	-1	8	7
COc1ccc(CN2C[C@H]3CON(C)[C@H]3C[C@H]2c2ccc(-c3ccccc3)cc2)cc1	-3	-1	-10	-9	10	4
CCOC(=O)N1CCN(CCC(=O)Nc2ccc(Br)c(C)c2)CC1	-5	2	19	-6	-9	1
N#CCOC(=O)C1c2ccccc2Oc2ccccc21	-4	-5	-8	-2	13	10
C[C@@H]1Cn2cnc(C(=O)N[C@@H](C)c3ccccc3)c2C(=O)N1	-1	1	-10	-3	4	6
CNC(C)C(=O)NC(C(=O)N1CCCC1C(=O)Nc1ccc2ncccc2c1)C(C)C (stereo not given)	2	2	-17	14	32*	-5
Cc1cccc(CCN2C(Nc3ccccc3)=NC[C@@H]2CC(C)C)c1	53*	58*	57*	-43	-36	15
C=CCNC(=O)c1c(O)c2cccc3c2n(c1=O)CCC3	-3	6	-14	43*	11	25
CCNC(=O)C1(C)CCCN(Cc2ccc(Oc3ccccc3)cc2)C1 (stereo not given)	-8	-3	32	-8	-25	7
CC(C)C[C@H]1CN=C(Nc2ccccc2)N1CCc1ccc(F)cc1	50*	64*	25	-40	-32	13
CC1(C)CCN2CCC(C)(C)c3c(O)ccc1c32	23*	95*	25	-16	-10	41*
Cc1ccc(/C=N/NC(=O)c2nnn(-c3nonc3N)c2-c2ccccc2)o1	9	9	-5	-1	3	1
COc1ccc(C2=NNC(=O)CC2)cc1	-3	3	4	24*	3	-10
O=C(COc1ccccc1Cl)c1ccc[nH]1	-11	-4	29*	-4	-5	0
O=C(CSc1nccn1-c1ncc(C(F)(F)F)cc1Cl)c1ccc(Br)cc1	1	-2	14	22*	-5	19
O=S1c2ccccc2Nc2ccccc21	-5	-2	1	0	27*	14
COc1ccc(-c2csc(C(O)c3ccc(F)cc3)n2)cc1OC (stereo not given)	-2	2	-9	-1	3	7
Cc1c(C(c2ccc(O)cc2)c2c(C)n(C)n(-c3ccccc3)c2=O)c(=O)n(-c2ccccc2)n1C	-3	1	2	-13	-8	31*
CC(C)CC1=NN2C(=N)/C(=C\c3coc4ccccc4c3=O)C(=O)N=C2S1	125*	158*	45*	-25	-31	48*
CCC(O)(C#CCN1CCCCC1)CC	-14	-8	3	-4	-6	6
CC(=O)Nc1ccc(Sc2ccc([N+](=O)[O-])o2)cc1	-3	-3	-3	-10	3	14
CC(=O)c1cccc(-c2ccnc3c2CC(C(=O)NCc2cccs2)O3)c1 (stereo not given)	7	1	-23	1	20	0
CC(O)CN1C(=O)C(CC(=O)Nc2ccc(Cl)cc2)SC1=Nc1ccccc1 (stereo not given)	-4	-2	-18	-6	-2	10
CCCCCCOc1ccc(/C(C)=N/NC2=NCCN2)cc1[N+](=O)[O-]	-9	-2	-9	6	10	-6
CC(C)(C)c1ccc(-n2ncc3c2CCCC3NC(=O)CCCn2cncn2)cc1 (stereo not given)	0	0	-2	-9	1	13
SMILES	M1 ag	CHRM5 agonist	CHRM1 antagonist	CHRM5 PAM	CHRM1 PAM	CHRM5 antagonist
COCCNC(=O)c1ccc2c(=O)n(CCOC)c(=O)[nH]c2c1	0	-4	-2	-5	2	-10
O=S1(=O)CC(N2CCN(c3ccccn3)CC2)CN1Cc1ccccc1 (stereo not given)	12	2	9	0	14	1
O=C(O)c1cccc(-c2ccc(/C=N/Nc3ccc([N+](=O)[O-])cc3)o2)c1	17*	34*	27	-16	-9	34*
COC(=O)c1cc[n+](CC(=O)c2ccccc2)cc1	30*	9	-7	-4	-1	6
O=C(/C=C/c1ccc(OC2CSC2)cc1)c1ccccc1	-4	-2	-7	-1	1	-6
COc1cccc(C(CNC(=O)C(c2ccccc2)c2ccccc2)N(C)C)c1 (stereo not given)	-12	-7	55*	-13	-33	19
COc1ccc(CCN2CC(C(=O)N(C)CC(=O)Nc3ccc(F)c(F)c3F)CC2=O)cc1OC (stereo not given)	-3	1	-10	-8	11	11
CC(C)C[C@@H]1CN=C(N)N1C[C@@H]1CCCN1C[C@H](C)N1C[C@@H](Cc2ccccc2)N(CCc2ccc(Cl)c(Cl)c2)C1=N	-8	-11	13	-26	-22	-4
COc1ccc(C(CNC(=O)Cc2ccccc2F)N2CCCCC2)cc1 (stereo not given)	-8	-15	-1	2	-7	10
